{"source": "ChEMBL document CHEMBL4837207", "about": "“Discovery of pyrrolo[2,3-d]pyrimidine derivatives as potent Axl inhibitors: Design, synthesis and biological evaluation” (Eur J Med Chem, 2021)", "key": {"[1]": {"molecular_target": "T1, Receptor-type tyrosine-protein kinase FLT3 (Homo sapiens, UniProt P36888)", "T1 sequence (P36888 whole entry)": "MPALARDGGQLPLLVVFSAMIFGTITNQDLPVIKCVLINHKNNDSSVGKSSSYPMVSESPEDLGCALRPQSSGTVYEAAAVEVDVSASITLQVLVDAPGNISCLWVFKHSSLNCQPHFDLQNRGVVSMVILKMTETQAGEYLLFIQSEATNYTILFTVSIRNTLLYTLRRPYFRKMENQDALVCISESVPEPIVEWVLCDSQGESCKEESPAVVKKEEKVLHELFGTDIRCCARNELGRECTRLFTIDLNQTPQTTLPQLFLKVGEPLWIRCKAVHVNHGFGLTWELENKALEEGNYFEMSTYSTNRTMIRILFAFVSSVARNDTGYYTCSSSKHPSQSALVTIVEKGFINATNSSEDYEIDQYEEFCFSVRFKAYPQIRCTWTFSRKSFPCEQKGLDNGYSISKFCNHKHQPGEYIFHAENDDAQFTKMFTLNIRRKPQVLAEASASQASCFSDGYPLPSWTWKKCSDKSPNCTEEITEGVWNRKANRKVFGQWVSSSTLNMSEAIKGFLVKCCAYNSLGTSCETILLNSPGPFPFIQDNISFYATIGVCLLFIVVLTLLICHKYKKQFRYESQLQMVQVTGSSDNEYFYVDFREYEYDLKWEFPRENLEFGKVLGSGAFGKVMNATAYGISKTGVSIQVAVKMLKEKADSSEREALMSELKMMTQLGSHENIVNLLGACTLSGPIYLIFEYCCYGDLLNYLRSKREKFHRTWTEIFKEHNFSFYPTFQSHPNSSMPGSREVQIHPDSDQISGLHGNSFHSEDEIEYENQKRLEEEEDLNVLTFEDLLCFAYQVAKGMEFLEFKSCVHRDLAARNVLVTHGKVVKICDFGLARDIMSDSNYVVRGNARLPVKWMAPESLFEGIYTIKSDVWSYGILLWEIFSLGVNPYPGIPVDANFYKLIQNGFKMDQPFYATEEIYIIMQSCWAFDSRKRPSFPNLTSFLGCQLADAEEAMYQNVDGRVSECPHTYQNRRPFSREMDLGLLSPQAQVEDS", "experiment": "Inhibition of FLT-3 (unknown origin) by ELISA"}, "[2]": {"experiment": "Tmax in Sprague-Dawley rat at 3 mg/kg, po via gavage measured up to 24 hrs by LC-MS analysis", "format": "ADME, organism-based", "details": "in vivo", "summary_of_the_method": "(§1)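 Male Sprague-Dawley rats (n = 3) dosed once by oral gavage at 3 mg/kg as a solution in 5% DMSO/95% (0.5% CMC-Na). Blood sampled at 0.25, 0.5, 1, 2, 4, 6, 8 and 24 h, kept on wet ice, serum separated by centrifugation and stored at -20 °C. Serum levels measured by LC-MS/MS; parameters reported as means.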"}, "[3]": {"molecular_target": "T2, Tyrosine-protein kinase receptor UFO (Mus musculus) (UniProt Q00993)", "T2 sequence (whole entry)": "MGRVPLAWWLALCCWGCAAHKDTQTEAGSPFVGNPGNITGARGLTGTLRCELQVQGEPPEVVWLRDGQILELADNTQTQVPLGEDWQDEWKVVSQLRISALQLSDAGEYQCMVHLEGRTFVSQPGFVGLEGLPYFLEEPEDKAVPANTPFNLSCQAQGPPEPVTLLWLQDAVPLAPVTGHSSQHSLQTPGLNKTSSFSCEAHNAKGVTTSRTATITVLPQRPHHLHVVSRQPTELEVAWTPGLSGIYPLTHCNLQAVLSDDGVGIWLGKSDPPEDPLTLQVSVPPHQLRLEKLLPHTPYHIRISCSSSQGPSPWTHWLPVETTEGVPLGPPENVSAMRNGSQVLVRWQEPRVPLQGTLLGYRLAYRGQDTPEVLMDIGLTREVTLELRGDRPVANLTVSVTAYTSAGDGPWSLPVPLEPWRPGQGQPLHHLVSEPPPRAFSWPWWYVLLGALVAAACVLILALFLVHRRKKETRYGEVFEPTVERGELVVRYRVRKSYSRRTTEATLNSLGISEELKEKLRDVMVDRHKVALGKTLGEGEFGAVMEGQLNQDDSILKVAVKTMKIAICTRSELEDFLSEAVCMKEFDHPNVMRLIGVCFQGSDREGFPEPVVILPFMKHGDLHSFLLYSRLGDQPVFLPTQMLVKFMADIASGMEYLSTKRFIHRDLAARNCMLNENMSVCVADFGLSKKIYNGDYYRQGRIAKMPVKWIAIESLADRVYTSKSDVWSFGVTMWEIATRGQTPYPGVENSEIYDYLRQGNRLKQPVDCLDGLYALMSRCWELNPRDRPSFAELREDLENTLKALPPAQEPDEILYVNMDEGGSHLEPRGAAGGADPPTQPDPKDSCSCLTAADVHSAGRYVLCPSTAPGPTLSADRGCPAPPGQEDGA", "experiment": "Inhibition of AXL phosphorylation in mouse BaF3 by Western blot analysis", "details": "dose 0.1-10 nM", "summary_of_the_method": "(§2)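 Cells in exponential growth (BaF3 engineered to stably express constitutively active human wild-type TEL-Axl; MKN-45) exposed to the indicated concentrations for 2 h, then lysed in 1× SDS sample buffer. Phosphorylated proteins detected by Western blot.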"}, "[4]": {"molecular_target": "Vascular endothelial growth factor receptor 2 (Homo sapiens, UniProt P35968)", "sequence (P35968 whole entry)": "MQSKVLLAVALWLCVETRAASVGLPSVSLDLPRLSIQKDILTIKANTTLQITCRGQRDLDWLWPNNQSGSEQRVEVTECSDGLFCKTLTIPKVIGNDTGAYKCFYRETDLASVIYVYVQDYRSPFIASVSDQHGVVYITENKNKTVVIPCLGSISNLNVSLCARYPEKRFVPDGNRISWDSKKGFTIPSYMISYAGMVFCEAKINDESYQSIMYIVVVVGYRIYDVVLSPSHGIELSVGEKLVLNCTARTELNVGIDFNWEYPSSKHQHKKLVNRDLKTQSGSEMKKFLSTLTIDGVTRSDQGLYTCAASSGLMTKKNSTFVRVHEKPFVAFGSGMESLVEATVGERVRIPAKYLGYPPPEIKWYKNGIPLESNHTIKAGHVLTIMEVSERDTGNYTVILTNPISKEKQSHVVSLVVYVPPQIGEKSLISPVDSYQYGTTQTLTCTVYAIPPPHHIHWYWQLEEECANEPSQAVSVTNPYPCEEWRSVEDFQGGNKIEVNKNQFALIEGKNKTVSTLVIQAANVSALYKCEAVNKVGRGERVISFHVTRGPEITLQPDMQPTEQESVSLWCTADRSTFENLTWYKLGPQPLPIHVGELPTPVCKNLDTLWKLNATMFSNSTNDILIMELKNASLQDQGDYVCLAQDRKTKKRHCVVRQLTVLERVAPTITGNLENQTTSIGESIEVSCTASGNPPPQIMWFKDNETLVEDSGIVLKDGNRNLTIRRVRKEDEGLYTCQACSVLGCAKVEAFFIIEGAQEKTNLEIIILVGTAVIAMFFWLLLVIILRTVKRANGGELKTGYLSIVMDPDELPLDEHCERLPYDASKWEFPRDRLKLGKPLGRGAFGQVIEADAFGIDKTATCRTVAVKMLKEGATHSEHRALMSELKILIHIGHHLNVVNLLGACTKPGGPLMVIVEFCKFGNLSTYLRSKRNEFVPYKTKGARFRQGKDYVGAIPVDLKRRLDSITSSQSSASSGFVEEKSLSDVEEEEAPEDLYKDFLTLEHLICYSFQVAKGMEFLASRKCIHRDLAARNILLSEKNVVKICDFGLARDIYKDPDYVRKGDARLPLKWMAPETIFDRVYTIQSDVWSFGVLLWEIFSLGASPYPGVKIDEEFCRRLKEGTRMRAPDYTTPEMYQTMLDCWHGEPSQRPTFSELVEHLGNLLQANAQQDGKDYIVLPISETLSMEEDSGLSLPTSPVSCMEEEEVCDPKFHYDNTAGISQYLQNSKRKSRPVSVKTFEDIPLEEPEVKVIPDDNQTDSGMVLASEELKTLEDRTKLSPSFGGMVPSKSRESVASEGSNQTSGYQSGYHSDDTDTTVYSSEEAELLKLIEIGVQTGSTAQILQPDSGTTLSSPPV", "experiment": "Inhibition of VEGFR2 (unknown origin) by ELISA"}, "[5]": {"molecular_target": "Hepatocyte growth factor receptor (Homo sapiens, UniProt P08581)", "sequence (P08581 whole entry)": "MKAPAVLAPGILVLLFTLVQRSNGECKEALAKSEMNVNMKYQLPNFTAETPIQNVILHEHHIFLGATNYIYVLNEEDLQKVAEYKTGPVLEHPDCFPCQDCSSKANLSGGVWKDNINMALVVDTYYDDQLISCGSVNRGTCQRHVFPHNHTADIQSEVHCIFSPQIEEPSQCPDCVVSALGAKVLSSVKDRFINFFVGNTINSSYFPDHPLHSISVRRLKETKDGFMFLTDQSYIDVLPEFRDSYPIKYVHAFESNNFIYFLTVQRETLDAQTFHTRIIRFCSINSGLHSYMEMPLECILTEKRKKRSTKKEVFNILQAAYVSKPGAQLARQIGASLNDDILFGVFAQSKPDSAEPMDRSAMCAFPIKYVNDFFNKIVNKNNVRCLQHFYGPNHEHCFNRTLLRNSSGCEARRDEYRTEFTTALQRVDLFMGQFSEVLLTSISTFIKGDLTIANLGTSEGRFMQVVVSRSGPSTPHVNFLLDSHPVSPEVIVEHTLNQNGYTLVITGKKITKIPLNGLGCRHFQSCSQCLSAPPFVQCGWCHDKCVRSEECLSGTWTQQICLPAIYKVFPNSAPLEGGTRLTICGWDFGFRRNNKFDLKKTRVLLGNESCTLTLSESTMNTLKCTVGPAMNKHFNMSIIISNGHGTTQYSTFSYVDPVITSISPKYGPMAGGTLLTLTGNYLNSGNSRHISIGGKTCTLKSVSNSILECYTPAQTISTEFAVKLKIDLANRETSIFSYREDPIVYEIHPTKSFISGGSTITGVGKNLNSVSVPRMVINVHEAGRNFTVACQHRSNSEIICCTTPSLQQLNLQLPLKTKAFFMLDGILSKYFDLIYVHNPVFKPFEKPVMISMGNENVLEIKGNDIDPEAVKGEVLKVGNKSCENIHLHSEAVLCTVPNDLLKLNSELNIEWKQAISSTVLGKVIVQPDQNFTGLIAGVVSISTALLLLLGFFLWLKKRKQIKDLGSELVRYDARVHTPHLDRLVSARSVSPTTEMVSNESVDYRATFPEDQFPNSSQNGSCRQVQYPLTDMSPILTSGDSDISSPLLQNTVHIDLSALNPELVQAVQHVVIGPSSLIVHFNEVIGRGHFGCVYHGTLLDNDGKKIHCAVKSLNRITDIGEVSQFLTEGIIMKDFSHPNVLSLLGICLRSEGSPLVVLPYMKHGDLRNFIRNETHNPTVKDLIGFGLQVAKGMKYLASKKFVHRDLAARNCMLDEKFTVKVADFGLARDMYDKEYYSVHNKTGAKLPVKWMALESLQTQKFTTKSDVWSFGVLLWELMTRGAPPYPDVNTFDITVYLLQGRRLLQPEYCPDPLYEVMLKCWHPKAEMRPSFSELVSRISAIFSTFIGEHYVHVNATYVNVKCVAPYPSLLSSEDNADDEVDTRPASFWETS", "experiment": "Inhibition of c-met phosphorylation at Y1234/Y1235 residues in human MKN-45 cells by Western blot analysis", "format": "cell-based", "details": "dose 2.5-20 nM", "summary_of_the_method": "as §2"}, "[6]": {"molecular_target": "Vascular endothelial growth factor receptor 1 (Homo sapiens, UniProt P17948)", "sequence (P17948 whole entry)": "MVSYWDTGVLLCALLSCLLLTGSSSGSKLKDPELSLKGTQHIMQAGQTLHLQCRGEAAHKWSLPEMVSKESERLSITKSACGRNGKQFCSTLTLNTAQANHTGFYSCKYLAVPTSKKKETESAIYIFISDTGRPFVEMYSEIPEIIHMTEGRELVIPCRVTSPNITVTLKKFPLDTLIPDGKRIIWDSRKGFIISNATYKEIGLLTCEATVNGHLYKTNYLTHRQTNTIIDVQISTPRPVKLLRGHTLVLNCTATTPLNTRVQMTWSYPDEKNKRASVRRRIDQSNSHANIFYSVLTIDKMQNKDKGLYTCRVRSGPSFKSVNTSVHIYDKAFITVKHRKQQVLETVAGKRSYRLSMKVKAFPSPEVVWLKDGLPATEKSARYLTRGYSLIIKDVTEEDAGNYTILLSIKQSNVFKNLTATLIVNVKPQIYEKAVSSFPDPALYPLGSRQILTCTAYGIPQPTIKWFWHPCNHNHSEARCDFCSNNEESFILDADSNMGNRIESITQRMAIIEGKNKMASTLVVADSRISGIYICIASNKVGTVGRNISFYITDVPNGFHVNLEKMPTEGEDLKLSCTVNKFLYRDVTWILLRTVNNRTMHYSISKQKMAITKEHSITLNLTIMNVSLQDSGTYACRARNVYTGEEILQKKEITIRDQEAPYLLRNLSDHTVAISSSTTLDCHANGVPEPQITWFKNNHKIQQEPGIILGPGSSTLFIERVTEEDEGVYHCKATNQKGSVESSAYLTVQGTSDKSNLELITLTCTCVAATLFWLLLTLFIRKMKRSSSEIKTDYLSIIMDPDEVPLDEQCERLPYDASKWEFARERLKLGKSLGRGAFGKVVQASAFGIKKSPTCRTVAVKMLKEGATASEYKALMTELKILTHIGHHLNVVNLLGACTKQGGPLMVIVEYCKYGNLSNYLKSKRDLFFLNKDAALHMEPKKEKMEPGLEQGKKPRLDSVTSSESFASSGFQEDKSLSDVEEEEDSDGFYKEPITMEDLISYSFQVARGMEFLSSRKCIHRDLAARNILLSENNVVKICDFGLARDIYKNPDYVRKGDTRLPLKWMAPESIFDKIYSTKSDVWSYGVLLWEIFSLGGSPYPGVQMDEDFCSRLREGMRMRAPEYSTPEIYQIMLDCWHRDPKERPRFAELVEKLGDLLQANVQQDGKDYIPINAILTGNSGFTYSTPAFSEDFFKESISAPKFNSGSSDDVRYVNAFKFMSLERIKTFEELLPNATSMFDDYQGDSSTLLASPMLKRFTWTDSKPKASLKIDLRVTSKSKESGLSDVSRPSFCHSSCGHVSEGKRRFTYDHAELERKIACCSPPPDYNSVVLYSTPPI", "experiment": "Inhibition of VEGFR1 (unknown origin) by ELISA"}, "MKN-45": {"test_system": "MKN-45", "experiment": "Antiproliferative activity against human MKN-45 cells incubated for 72 hrs", "format": "functional, cell-based", "details": "MKN-45, 72 h", "summary_of_the_method": "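MKN-45 cells (MET-amplified gastric carcinoma) grown in the supplier-recommended medium and serum, seeded at low density and treated the next day across a concentration range for 72 h. Proliferation read by SRB or CCK-8. IC50 obtained from a four-parameter concentration-response fit; mean ± SD of two independent assays.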"}, "[7]": {"experiment": "Toxicity in nude mouse xenografted with mouse BaF3 cells stably expressing human TEL-AXL assessed as body weight at 10 to 100 mg/kg, po administered once daily for 14 consecutive days", "format": "organism-based", "details": "in vivo, 336 h, dose 10-100 mg/kg, time 14 day", "summary_of_the_method": "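BaF3/TEL-Axl cells implanted subcutaneously in nude mice and grown to 700–800 mm³; 1.5 mm³ tumor fragments then transplanted sc into the right flank. At 100–200 mm³, mice were randomized (n = 6 per treated group, 12 vehicle). Oral dosing once daily for 14 days at 10 or 50 mg/kg, with the higher dose raised to 100 mg/kg from day 8. Body weight tracked throughout treatment.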"}, "BaF3": {"test_system": "BaF3", "experiment": "Antiproliferative activity against mouse BaF3 stably expressing human TEL-AXL incubated for 72 hrs", "format": "functional, cell-based", "details": "BaF3, 72 h"}, "[8]": {"molecular_target": "Insulin-like growth factor 1 receptor (Homo sapiens, UniProt P08069)", "experiment": "Inhibition of IGF1R (unknown origin) by ELISA"}, "[9]": {"experiment": "Cmax in Sprague-Dawley rat at 3 mg/kg, po via gavage measured up to 24 hrs by LC-MS analysis", "format": "ADME, organism-based", "set-up": "route oral, dose 3 mg/kg, time <=24", "details": "in vivo", "summary_of_the_method": "as §1"}}}
{"smiles": "CC(C)n1cc(C(=O)Nc2cc(F)c(-c3c[nH]c4ncnc(N)c34)cc2F)c(=O)c(-c2ccc(F)cc2)c1", "values": [{"measurement": "IC50", "setting": "[1]", "result": "> 1", "unit": "µM"}, {"measurement": "Tmax", "setting": "[2]", "result": 1.08, "unit": "h"}, {"measurement": "inhibition", "setting": "[3]", "result": "Dose-Dependent Effect"}, {"measurement": "IC50", "setting": "[4]", "result": "> 1", "unit": "µM"}, {"measurement": "inhibition", "setting": "[5]", "result": "Dose-Dependent Effect"}, {"measurement": "IC50", "setting": "[6]", "result": "> 1", "unit": "µM"}, {"measurement": "IC50", "setting": "MKN-45", "result": 0.0132, "unit": "µM"}, {"measurement": "Activity", "setting": "[7]", "result": "Non-Toxic"}, {"measurement": "IC50", "setting": "BaF3", "result": "< 0.001", "unit": "µM"}, {"measurement": "IC50", "setting": "[8]", "result": "> 1", "unit": "µM"}, {"measurement": "Cmax", "setting": "[9]", "result": 14100, "unit": "ng/mL"}]}
